From ChEMBL document CHEMBL2157901, “Synthesis, biological evaluation and molecular modeling of dihydro-pyrazolyl-thiazolinone derivatives as potential COX-2 inhibitors” (Bioorg Med Chem, 2012)
Active and inactive are the calls of the source. The rule behind the calls is not given here.

Experiments:
[1] = target: T1, Prostaglandin G/H synthase 2 (Homo sapiens, UniProt P35354); assay: Inhibition of COX-2 by chemiluminescent assay
T1 sequence (P35354 whole entry): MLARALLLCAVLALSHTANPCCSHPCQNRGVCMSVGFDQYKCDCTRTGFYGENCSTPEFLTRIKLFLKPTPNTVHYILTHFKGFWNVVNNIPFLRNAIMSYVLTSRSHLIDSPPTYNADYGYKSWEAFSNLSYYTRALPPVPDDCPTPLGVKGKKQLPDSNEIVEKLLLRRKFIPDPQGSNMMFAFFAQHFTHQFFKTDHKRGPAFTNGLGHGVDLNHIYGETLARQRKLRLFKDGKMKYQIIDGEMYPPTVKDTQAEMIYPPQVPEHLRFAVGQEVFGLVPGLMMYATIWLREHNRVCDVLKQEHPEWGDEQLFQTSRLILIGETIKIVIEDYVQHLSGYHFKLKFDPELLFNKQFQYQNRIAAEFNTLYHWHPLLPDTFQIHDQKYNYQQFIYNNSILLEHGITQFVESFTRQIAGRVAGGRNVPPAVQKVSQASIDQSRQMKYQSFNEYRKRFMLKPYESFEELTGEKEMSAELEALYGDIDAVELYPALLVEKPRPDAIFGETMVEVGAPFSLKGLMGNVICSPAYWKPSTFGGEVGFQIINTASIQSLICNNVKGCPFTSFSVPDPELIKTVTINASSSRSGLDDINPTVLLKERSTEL

[2] = Cytotoxicity against LPS-activated mouse RAW264.7 cells after 24 hrs by MTT method; assay type: cell-based; details: LPS-activated RAW264.7 cells
Procedure, shortened: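 MTT assay in RAW264.7 cells grown in DMEM with 5% FBS, penicillin and streptomycin at 37 °C under 5% CO₂. Cells were seeded at 5 × 10⁴ per well and exposed for 24 h to compounds diluted from DMSO stocks (0.1% DMSO final). MTT (4 mg/mL) was added 4 h before the end, then plates were centrifuged and supernatant removed. CC₅₀ is the concentration cutting viability to 50%; mean of three experiments in triplicate.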

[3] = Selectivity index, ratio of IC50 for COX-1 to IC50 for COX-2
Procedure, shortened: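 COX-1 and COX-2 inhibition measured with a chemiluminescent enzyme assay kit. Each IC₅₀ (50% enzyme inhibition) is the mean of two determinations. Selectivity index taken as COX-1 IC₅₀ divided by COX-2 IC₅₀.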

[4] = target: Prostaglandin G/H synthase 1 (Homo sapiens, UniProt P23219); assay: Inhibition of COX-1 by chemiluminescent assay
Prostaglandin G/H synthase 1, sequence (P23219 whole entry): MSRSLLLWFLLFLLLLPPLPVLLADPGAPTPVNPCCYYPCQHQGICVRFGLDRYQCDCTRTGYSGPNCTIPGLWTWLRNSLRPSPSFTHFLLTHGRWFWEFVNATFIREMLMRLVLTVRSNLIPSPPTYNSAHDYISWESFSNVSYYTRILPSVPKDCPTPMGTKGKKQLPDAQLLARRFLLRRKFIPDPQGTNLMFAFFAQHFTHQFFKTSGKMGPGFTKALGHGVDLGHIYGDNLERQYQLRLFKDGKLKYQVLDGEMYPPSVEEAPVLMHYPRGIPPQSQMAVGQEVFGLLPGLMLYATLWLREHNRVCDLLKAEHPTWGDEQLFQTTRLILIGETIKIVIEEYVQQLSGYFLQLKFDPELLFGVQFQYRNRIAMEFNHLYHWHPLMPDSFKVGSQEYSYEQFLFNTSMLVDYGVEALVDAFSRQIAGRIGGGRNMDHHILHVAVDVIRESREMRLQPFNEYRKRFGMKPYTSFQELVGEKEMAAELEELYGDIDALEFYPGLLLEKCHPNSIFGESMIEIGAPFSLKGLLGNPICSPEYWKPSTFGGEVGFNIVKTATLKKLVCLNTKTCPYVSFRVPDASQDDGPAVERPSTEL

[5] = tested on: RAW264.7; assay: Inhibition of LPS-induced COX-2 expression in mouse RAW264.7 cells at >1.25 uM by Western blot analysis; assay type: functional, cell-based

Structure (SMILES)	IC50 [1] [µM]	CC50 at 24 h [2] [µM]	Ratio IC50 [3]	IC50 [4] [µM]	inhibition [5]
O=C1CSC(N2N=C(c3ccc(Cl)c(Cl)c3)CC2c2cccc(Cl)c2)=N1 (stereo unspecified)	16.1	165	> 3.1	> 50	–
Cc1cccc(C2CC(c3ccc(Cl)c(Cl)c3)=NN2C2=NC(=O)CS2)c1 (stereo unspecified)	7.2	204	> 6.9	> 50	–
Cc1cccc(C2CC(c3ccc(C)c(C)c3)=NN2C2=NC(=O)CS2)c1 (stereo unspecified)	2.7	237	> 18.5	> 50	–
Cc1ccc(C2=NN(C3=NC(=O)CS3)C(c3ccc(F)cc3)C2)cc1C (stereo unspecified)	6.4	246	6.4	40.8	–
Cc1ccccc1C1CC(c2ccc(Cl)c(Cl)c2)=NN1C1=NC(=O)CS1 (stereo unspecified)	16.3	179	2.8	45.6	–
COc1ccc(C2CC(c3ccc(Cl)c(Cl)c3)=NN2C2=NC(=O)CS2)cc1 (stereo unspecified)	6.8	264	> 7.4	> 50	–
O=C1CSC(N2N=C(c3ccc(Cl)c(Cl)c3)CC2c2ccccc2)=N1 (stereo unspecified)	2.7	295	12.3	33.2	–
Cc1ccc(C2=NN(C3=NC(=O)CS3)C(c3ccccc3Cl)C2)cc1C (stereo unspecified)	7.2	227	6.1	44.1	–
O=C1CSC(N2N=C(c3ccc(Cl)c(Cl)c3)CC2c2ccc(Br)cc2)=N1 (stereo unspecified)	7.6	280	6.4	48.5	–
Cc1ccc(C2=NN(C3=NC(=O)CS3)C(c3ccc(Cl)cc3)C2)cc1C (stereo unspecified)	4.5	226	10.8	48.6	–
O=C1CSC(N2N=C(c3ccc(Cl)c(Cl)c3)CC2c2ccccc2Cl)=N1 (stereo unspecified)	18.4	143	2.2	40.2	–
COc1ccc(C2CC(c3ccc(C)c(C)c3)=NN2C2=NC(=O)CS2)cc1 (stereo unspecified)	2.9	387	> 17.2	> 50	–
Cc1ccc(C2=NN(C3=NC(=O)CS3)C(c3cccc(Cl)c3)C2)cc1C (stereo unspecified)	5.2	178	> 9.6	> 50	–
O=C1CSC(N2N=C(c3ccc(Cl)c(Cl)c3)CC2c2ccc(Cl)cc2)=N1 (stereo unspecified)	11.7	187	3.2	37.7	–
O=C1CSC(N2N=C(c3ccc(Cl)c(Cl)c3)CC2c2ccc(F)cc2)=N1 (stereo unspecified)	19.4	139	1.8	34.3	–
Cc1ccc(C2CC(c3ccc(C)c(C)c3)=NN2C2=NC(=O)CS2)cc1 (stereo unspecified)	1.2	384	37.8	45.3	–
Cc1ccc(C2=NN(C3=NC(=O)CS3)C(c3ccccc3)C2)cc1C (stereo unspecified)	0.5	> 450	84.8	42.4	Active
Cc1ccc(C2=NN(C3=NC(=O)CS3)C(c3ccccc3C)C2)cc1C (stereo unspecified)	6.3	317	7.5	47.2	–
Cc1ccc(C2CC(c3ccc(Cl)c(Cl)c3)=NN2C2=NC(=O)CS2)cc1 (stereo unspecified)	4.7	279	9.4	44.3	–
Cc1ccc(C2=NN(C3=NC(=O)CS3)C(c3ccc(Br)cc3)C2)cc1C (stereo unspecified)	1.8	365	> 27.8	> 50	–
